Measurements as given in ChEMBL document CHEMBL1126219, “Acyclic analogues of lipid A: synthesis and biological activities” (J Med Chem, 1992).

Legend:
[1] = The endotoxic potential (LD50) by iv administration and ip administration of galactosamine (400 mg/kg); type: ADME, organism-based; conditions: mouse, in vivo
Method in brief: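 C57BL/6 mice, groups of six. Serial dilutions given i.v. by tail vein (0.2 mL, saline, or isotonic glucose with 1% ethanol) together with galactosamine 400 mg/kg i.p. LD50 calculated by probit analysis from survivors at 1 day.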

[2] = species: Mus musculus; test: Effective dose against Pseudomonas aeruginosa infection in mice; type: functional
Method in brief: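 B6D2F1 mice made myelosuppressed with cyclophosphamide 200 mg/kg sc on day -4. Compound given iv as Tris salt on day -1. Survival scored over 4 days, groups of 10. ED50 obtained by Probit analysis.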

[3] = species: Mus musculus; test: Compound was tested for its potency to induce TNF-alpha in murine macrophage cultures in the absence of INF at 1 mg/mL concentration; type: functional
Method in brief: (§1)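 Bone marrow cells from B6D2F1 mouse femurs differentiated 8-10 days at 37 °C, 5% CO2 in DMEM with 10% FCS, 5% horse serum and 20% L929 supernatant (CSF-1). Macrophages at 10⁶ cells/mL adhered 3 h, then incubated overnight without IFN-γ. Washed, exposed 4 h to compound in serum-free medium. Supernatant TNF-α measured by cytotoxicity to actinomycin-D-treated L929 cells, as IU/mL.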

[4] = species: Mus musculus; test: Compound was tested for its potency to induce TNF-alpha in murine macrophage cultures in the presence of INF at 10 mg/mL concentration; type: functional
Method in brief: (§2)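 Macrophages derived from B6D2F1 mouse bone marrow (8-10 days with L929 supernatant as CSF-1 source), plated at 10⁶ cells/mL. Adherent cells primed overnight with 100 units/mL interferon γ, washed, then incubated 4 h with compound in serum-free medium. TNF-α in supernatants determined by cytotoxicity to actinomycin-D-treated L929 cells, as IU/mL.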

[5] = species: Mus musculus; test: Compound was tested for its potency to induce TNF-alpha in murine macrophage cultures in the absence of INF at 10 mg/mL concentration; type: functional; method in brief: as §1
[6] = test system: Mus musculus; test: Nonspecific resistance against Pseudomonas aeruginosa infection in mice; administration of a single dose (12.5 mg/kg) 1 day prior to infection, group size 10 mice; type: functional
Method in brief: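 B6D2F1 mice given cyclophosphamide 200 mg/kg s.c. on day -4, then a single i.v. dose of 12.5 mg/kg on day -1 (Tris salts). Survival scored after 4 days of observation. Groups of 10 mice.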

[7] = species: Mus musculus; test: Compound was tested for its potency to induce TNF-alpha in murine macrophage cultures in the presence of INF at 1 mg/mL concentration; type: functional; method in brief: as §2

SMILES	LD50 [1] [mg/kg]	ED50 [2] [mg/kg]	Activity [3] [IU ml-1]	Activity [4] [IU ml-1]	Activity [5] [IU ml-1]	NSR survival rate [6]	Activity [7] [IU ml-1]
CCCCCCCCCCCC(O)CC(=O)NC1C(OC(=O)C[C@@H](NC(=O)CC(O)CCCCCCCCCCC)C(=O)O)OC(CO)C(O)C1OC(=O)CC(O)CCCCCCCCCCC (stereo partly drawn)	< 0.05	3.1	218	2768	618	10	2708
CCCCCCCCCCCC(O)CC(=O)NC1C(OC(=O)CC[C@H](NC(=O)CC(O)CCCCCCCCCCC)C(=O)O)OC(CO)C(O)C1OC(=O)CC(O)CCCCCCCCCCC (stereo partly drawn)	0.3	5.7	270	3285	576	9	1511
CCCCCCCCCCCC(O)CC(=O)NC1C(OCCCN(CC(=O)O)C(=O)CC(O)CCCCCCCCCCC)OC(CO)C(O)C1OC(=O)CC(O)CCCCCCCCCCC (stereo not drawn)	0.1	1.5	523	3050	1498	10	920
CCCCCCCCCCCC(O)CC(=O)NC1C(OC(=O)CC[C@@H](NC(=O)CC(O)CCCCCCCCCCC)C(=O)O)OC(CO)C(O)C1OC(=O)CC(O)CCCCCCCCCCC (stereo partly drawn)	0.04	0.3	518	>2409	688	10	>2409
CCCCCCCCCCCC(O)CC(=O)NC1C(OCCCN(CC(=O)O)C(=O)CC(O)CCCCCCCCCCC)OC(CO)C(O)C1O (stereo not drawn)	> 5	–	–	0	0	3	–
CCCCCCCCCCCC(O)CC(=O)NC1C(OC(=O)C[C@H](NC(=O)CC(O)CCCCCCCCCCC)C(=O)O)OC(CO)C(O)C1OC(=O)CC(O)CCCCCCCCCCC (stereo partly drawn)	1	> 12.5	0	899	446	8	25
CCCCCCCCCCCC(O)CC(=O)NC1C(OC(=O)CC[C@H](NC(=O)CC(O)CCCCCCCCCCC)C(=O)O)OC(CO)C(O)C1NC(=O)CC(O)CCCCCCCCCCC (stereo partly drawn)	0.2	1.5	175	1570	1069	8	294
CCCCCCCCCCCC(O)CC(=O)NC1C(OC(=O)CC[C@@H](NC(=O)CC(O)CCCCCCCCCCC)C(=O)O)OC(CO)C(O)C1NC(=O)CC(O)CCCCCCCCCCC (stereo partly drawn)	5.1	> 25	27	609	464	3	151
